# Measured values: ChEMBL document CHEMBL1134488, “Potent reversible inhibitors of the protein tyrosine phosphatase CD45” (J Med Chem, 2001)
# Tests used:
# Cathepsin S = Cathepsin S (Homo sapiens, UniProt P25774); test: Inhibitory concentration against Cathepsin S
# Procedure, shortened: (§1)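 Cysteine protease assays. Peptide substrates were CBZ-L-lysine p-nitrophenyl ester, Z-Phe-Arg-NH-Mec and Z-Val-Val-Arg-NH-Mec. Values are means of experiments run in triplicate, given in µM.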
# T-cell [1] = test: Cytotoxicity measured against human T-cells; assay type: functional
# [2] = target: T1, Receptor-type tyrosine-protein phosphatase C (Homo sapiens, UniProt P08575); test: Inhibitory concentration against CD45 protein-tyrosine phosphatase using lck-10mer as substrate
# T1 sequence (P08575 whole entry): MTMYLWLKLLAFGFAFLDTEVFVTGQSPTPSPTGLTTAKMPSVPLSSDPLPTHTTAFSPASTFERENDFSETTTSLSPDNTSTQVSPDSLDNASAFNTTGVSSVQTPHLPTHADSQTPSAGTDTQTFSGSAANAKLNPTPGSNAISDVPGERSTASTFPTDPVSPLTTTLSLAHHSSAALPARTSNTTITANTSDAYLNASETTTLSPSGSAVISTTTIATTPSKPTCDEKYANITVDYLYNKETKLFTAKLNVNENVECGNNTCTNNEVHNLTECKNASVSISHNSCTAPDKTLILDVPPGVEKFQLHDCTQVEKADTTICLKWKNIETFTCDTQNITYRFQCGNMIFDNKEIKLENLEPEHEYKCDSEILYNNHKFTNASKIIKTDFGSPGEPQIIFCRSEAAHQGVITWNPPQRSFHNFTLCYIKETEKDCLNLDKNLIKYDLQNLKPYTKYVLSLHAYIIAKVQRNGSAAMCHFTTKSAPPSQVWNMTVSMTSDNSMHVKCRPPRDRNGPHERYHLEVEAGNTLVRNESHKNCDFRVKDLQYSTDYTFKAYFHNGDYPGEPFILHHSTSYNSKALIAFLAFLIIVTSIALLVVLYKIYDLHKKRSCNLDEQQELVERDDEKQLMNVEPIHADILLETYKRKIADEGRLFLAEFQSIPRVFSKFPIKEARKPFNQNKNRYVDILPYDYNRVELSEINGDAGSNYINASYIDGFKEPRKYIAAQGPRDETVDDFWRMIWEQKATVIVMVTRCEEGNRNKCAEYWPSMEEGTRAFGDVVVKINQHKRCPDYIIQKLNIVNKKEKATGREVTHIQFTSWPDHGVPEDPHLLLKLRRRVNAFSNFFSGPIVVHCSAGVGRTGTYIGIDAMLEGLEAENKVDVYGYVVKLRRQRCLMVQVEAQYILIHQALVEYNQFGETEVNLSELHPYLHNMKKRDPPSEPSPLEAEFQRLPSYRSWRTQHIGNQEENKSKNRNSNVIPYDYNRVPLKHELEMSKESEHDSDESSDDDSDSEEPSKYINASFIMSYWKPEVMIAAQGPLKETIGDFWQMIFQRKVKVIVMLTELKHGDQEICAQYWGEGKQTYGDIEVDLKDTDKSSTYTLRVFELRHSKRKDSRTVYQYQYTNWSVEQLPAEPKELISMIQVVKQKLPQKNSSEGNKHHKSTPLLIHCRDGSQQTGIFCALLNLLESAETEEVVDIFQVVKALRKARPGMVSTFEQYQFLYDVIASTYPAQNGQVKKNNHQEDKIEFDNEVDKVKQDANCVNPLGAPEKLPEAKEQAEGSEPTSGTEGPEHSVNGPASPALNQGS
# T-cell [3] = test: In vitro inhibition of human T-cell proliferation; assay type: functional, cell-based
# [4] = target: T2, Tyrosine-protein phosphatase non-receptor type 13 (Homo sapiens, UniProt Q12923); test: Inhibitory concentration against FAP-1 pNPP
# [5] = target: T2, Tyrosine-protein phosphatase non-receptor type 13; test: Inhibitory concentration against FAP-1 using lck-10 mer as substrate
# Procathepsin L = Procathepsin L (Homo sapiens, UniProt P07711); test: Inhibitory concentration against Cathepsin L; procedure, shortened: as §1
# Cathepsin B = Cathepsin B (Homo sapiens, UniProt P07858); test: Inhibitory concentration against Cathepsin B; procedure, shortened: as §1
# [6] = target: T2, Tyrosine-protein phosphatase non-receptor type 13; test: Inhibitory concentration against FAP-1 using lck-10mer as substrate
# [7] = target: T2, Tyrosine-protein phosphatase non-receptor type 13; test: Inhibitory concentration against FAP-1 using pNPP as substrate
# [8] = target: T3, Tyrosine-protein phosphatase non-receptor type 1 (Homo sapiens, UniProt P18031); test: Inhibitory concentration against PTP1B lusing lck-10mer as substrate
# T3 sequence (P18031 whole entry): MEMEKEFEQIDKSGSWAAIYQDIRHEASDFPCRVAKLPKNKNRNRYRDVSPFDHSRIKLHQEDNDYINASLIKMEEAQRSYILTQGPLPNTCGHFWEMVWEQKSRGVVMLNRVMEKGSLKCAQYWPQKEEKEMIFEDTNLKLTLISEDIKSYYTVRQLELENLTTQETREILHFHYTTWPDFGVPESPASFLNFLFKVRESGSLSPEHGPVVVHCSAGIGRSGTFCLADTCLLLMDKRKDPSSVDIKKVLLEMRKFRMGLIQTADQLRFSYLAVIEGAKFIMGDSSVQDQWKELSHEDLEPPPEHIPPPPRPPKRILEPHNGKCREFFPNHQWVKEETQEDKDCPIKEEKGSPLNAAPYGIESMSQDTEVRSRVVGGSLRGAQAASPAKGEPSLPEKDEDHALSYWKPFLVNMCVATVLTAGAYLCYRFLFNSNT
# T2 sequence (Q12923 whole entry): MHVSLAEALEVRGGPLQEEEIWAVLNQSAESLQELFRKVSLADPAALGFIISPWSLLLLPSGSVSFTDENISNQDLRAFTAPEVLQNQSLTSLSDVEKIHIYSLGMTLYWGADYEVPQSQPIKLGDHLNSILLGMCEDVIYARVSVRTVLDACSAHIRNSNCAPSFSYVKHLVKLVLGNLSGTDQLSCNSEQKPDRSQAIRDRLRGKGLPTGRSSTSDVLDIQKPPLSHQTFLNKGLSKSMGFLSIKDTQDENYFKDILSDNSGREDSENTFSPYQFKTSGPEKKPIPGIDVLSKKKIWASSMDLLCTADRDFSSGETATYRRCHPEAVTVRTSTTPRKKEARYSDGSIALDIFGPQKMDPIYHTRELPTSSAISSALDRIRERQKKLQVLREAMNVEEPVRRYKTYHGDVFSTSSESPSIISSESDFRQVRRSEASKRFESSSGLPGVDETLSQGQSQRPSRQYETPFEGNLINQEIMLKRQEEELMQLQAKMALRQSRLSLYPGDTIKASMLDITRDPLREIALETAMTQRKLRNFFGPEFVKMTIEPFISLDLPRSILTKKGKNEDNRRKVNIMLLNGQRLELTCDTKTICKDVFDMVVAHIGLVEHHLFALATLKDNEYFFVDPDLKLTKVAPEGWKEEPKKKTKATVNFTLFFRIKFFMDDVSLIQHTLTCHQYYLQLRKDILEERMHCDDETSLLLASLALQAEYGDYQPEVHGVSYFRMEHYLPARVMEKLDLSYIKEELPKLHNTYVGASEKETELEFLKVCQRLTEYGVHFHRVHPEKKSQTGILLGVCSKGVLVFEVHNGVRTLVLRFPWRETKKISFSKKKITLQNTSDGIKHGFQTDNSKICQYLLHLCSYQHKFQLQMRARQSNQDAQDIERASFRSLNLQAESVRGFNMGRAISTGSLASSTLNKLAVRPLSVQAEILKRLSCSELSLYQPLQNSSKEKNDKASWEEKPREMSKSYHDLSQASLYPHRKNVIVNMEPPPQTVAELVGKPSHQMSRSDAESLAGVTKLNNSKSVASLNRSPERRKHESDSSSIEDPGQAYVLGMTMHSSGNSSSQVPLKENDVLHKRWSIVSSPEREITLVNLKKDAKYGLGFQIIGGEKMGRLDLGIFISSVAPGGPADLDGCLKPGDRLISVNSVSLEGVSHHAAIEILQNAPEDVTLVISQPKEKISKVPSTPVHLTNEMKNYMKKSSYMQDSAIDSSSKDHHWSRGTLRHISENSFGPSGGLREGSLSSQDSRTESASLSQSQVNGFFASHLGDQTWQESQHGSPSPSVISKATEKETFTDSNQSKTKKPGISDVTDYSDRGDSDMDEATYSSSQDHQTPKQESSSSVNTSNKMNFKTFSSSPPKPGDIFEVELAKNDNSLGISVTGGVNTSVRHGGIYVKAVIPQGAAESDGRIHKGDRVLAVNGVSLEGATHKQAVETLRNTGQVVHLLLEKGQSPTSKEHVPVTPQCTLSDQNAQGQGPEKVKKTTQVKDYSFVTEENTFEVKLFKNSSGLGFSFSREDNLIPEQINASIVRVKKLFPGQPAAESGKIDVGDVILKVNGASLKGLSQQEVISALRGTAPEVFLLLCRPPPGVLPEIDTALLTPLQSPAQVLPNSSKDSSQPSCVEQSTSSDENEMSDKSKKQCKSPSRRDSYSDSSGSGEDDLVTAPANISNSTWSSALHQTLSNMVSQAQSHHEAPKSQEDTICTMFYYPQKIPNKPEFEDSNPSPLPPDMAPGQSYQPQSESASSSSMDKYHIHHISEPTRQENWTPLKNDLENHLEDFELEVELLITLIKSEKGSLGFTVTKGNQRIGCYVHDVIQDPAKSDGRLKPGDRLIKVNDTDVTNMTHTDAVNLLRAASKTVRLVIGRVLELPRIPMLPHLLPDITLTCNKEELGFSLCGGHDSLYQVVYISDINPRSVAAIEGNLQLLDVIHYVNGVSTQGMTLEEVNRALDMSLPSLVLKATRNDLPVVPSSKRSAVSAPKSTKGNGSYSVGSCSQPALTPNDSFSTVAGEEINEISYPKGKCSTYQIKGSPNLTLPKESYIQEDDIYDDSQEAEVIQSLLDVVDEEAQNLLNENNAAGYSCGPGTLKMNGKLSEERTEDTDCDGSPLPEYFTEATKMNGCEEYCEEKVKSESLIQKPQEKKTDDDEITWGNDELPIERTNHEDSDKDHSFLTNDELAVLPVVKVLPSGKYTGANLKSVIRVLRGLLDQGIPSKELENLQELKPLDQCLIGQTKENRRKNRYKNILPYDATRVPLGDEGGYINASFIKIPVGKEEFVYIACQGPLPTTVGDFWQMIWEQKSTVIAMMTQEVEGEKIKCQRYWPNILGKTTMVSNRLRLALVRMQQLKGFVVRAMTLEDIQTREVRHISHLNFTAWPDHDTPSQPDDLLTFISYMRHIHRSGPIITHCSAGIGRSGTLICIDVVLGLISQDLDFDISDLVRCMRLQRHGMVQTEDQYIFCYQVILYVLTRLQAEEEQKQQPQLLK
# Sequence of Procathepsin L (P07711 whole entry): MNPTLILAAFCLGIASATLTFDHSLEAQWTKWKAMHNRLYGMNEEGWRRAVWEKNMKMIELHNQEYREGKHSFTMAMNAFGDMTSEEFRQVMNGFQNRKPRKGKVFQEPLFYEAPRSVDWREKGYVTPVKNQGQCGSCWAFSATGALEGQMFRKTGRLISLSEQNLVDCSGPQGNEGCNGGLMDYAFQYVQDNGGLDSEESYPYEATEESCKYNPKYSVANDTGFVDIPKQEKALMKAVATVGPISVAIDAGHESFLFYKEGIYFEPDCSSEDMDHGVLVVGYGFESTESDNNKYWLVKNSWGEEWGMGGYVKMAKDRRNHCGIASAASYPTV
# Sequence of Cathepsin S (P25774 whole entry): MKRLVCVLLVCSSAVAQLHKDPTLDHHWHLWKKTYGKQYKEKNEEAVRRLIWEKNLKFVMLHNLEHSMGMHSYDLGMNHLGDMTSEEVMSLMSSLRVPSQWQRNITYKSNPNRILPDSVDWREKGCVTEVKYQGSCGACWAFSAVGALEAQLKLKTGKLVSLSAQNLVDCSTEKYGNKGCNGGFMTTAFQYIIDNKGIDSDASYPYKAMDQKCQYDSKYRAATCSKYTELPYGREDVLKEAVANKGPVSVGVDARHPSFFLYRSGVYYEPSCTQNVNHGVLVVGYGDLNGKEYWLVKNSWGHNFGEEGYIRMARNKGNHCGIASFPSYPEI
IC50 (Cathepsin S) [µM],IC50 [2] [µM],IC50 [4] [µM],IC50 [5] [µM],IC50 (Procathepsin L) [µM],IC50 (Cathepsin B) [µM],IC50 [6] [µM],IC50 [7] [µM],IC50 [8] [µM],Compound,CC50 (T-cell [1]) [µM],IC50 (T-cell [3]) [µM]
> 10,1.9,15,> 30,0.9,> 10,–,–,–,O=C(O)CNC(=O)c1ccc2c(c1)C(=O)C(=O)c1ccccc1-2,> 30,4.4
6,–,–,–,0.6,> 10,> 30,4.7,> 30,Nc1ccc2c(c1)C(=O)C(=O)c1ccccc1-2,5,–
